Reference: ChEMBL document CHEMBL1151874, “Design and synthesis of novel hybrid benzamide-peptide histone deacetylase inhibitors” (Bioorg Med Chem Lett, 2009)
Activity calls are given as the source filed them. No cut-off for these calls is given here. Non-standard residues stand in square brackets, D forms with d. Residues, ends and D or L forms follow the SMILES beside them. *: point of attachment. Asu = N[C@@H](CCCCCC(=O)O)C(=O)O; NH(2-NH2-phenyl) = Nc1ccccc1N*

Assays:
[1] = target: Histone deacetylase 3 (Homo sapiens, UniProt O15379); assay: Inhibition of human recombinant HDAC3
Sequence of Histone deacetylase 3 (O15379 whole entry): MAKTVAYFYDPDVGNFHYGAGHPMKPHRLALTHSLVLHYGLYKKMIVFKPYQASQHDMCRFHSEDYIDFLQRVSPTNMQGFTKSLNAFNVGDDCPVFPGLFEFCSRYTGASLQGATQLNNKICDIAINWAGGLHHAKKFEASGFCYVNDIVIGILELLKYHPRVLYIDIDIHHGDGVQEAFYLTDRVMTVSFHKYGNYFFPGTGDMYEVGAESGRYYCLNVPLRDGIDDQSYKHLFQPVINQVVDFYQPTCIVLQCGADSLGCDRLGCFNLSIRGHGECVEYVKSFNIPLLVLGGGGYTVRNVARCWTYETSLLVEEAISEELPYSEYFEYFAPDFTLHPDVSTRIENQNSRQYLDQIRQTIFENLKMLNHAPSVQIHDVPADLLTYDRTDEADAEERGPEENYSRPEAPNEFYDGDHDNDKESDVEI
Procedure, shortened: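 Recombinant human HDAC1 or HDAC3 enzyme inhibition assay. IC50 values are means of two experiments, with standard error reported.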

[2] = target: Histone deacetylase (Homo sapiens) (UniProt Q13547+O15379+Q9UBN7+Q92769+Q9UQL6+Q8WUI4+Q9BY41+Q96DB2+P56524+Q9UKV0+Q969S8); assay: Inhibition of HDAC in human GM15850 cells assessed as effect on histone H3 acetylation at 20 uM after 48 hrs by Western blot analysis; type: cell-based
Procedure, shortened: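 Human lymphoblastoid line GM15850 exposed to compound at 20 µM for 48 h; endogenous histone H3 acetylation judged by western blot.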

[3] = target: Histone deacetylase 1 (Homo sapiens, UniProt Q13547); assay: Inhibition of human recombinant HDAC1
Sequence of Histone deacetylase 1 (Q13547 whole entry): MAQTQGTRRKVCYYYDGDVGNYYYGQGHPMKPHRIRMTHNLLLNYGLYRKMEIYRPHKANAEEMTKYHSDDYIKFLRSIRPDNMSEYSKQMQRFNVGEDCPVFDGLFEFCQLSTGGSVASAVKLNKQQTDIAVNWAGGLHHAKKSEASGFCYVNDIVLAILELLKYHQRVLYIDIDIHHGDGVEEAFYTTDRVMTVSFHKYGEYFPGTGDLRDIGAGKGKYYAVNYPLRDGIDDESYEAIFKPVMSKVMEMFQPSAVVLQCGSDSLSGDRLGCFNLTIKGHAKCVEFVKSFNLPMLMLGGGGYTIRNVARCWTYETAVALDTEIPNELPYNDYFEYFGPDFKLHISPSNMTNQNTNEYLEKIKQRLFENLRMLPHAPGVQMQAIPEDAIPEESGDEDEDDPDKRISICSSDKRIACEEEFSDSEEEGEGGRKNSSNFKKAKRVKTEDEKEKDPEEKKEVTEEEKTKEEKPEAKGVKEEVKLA
Procedure, shortened: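 Enzyme source: recombinant human HDAC1. IC50 reported as mean of two experiments with standard error.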

[4] = species: Homo sapiens; assay: Selectivity ratio of IC50 for human recombinant HDAC1 to IC50 for human recombinant HDAC3
[5] = Inhibition of Eimeria tenella HDAC1 assessed as [3H]acetate release by scintillation counting

SMILES | IC50 [1] [µM] | Activity [2] | IC50 [3] [µM] | Ratio IC50 [4] | IC50 [5] [µM]
N=C(N)NCCC[C@H](N)C(=O)NCC(=O)N[C@@H](CCCCCC(=O)Nc1ccccc1N)C(=O)Nc1ccccc1N | 1.3 | Active | 4.7 | – | –
Cc1ccc(C(=O)NCC(=O)NCCC(=O)Nc2ccccc2N)cc1 | 4.3 | Active | 83.9 | 19 | –
N=C(N)NCCC[C@@H]1NC(=O)CNC(=O)[C@H](CCCCCC(=O)Nc2ccccc2N)NC(=O)CNC1=O (cyclo([Asu](NH(2-NH2-phenyl))GRG)) | – | Active | – | – | –
CCC(=O)CCCCC[C@@H]1NC(=O)[C@H]2CCCCN2C(=O)[C@H]([C@@H](C)CC)NC(=O)[C@H](Cc2cn(OC)c3ccccc23)NC1=O [APICIDIN] | – | – | – | – | 0.004
Cc1ccc(C(=O)N[C@@H](CCCN=C(N)N)C(=O)NCCC(=O)Nc2ccccc2N)cc1 | 2.2 | – | 9.2 | – | –
Nc1ccccc1NC(=O)CCCCC[C@H](NC(=O)[C@H]1CCCN1C(=O)[C@@H](N)Cc1ccccc1)C(=O)N[C@@H](Cc1ccccc1)C(=O)O | 27.2 | – | 84.2 | – | –
Nc1ccccc1NC(=O)CCCCC[C@@H]1NC(=O)[C@H]2CCCN2C(=O)[C@H](Cc2ccccc2)NC(=O)[C@H](Cc2ccccc2)NC1=O | 5.6 | – | 20.5 | – | –
Nc1ccccc1NC(=O)CCCCC[C@H](NC(=O)[C@@H]1CCCN1C(=O)[C@@H](N)Cc1ccccc1)C(=O)Nc1ccccc1N | 3.4 | – | 7.3 | – | –
